These results are taken from ChEMBL document CHEMBL1153741, “Antineoplastic agents. 556. Isolation and structure of Coprinastatin 1 from Coprinus cinereus” (2010).

Converted amounts (≈) assume the structure as drawn. The source made the active and inactive calls. The calls are words filed in the database; no cut-off is given here.

Assay [1] relates to P388. In words: Cytotoxicity against mouse P388 cells. It is filed as functional.
Assay [2] concerns Neisseria gonorrhoeae. Put plainly: Antibacterial activity against Neisseria gonorrhoeae ATCC 49226 by broth microdilution assay. It is filed as functional. The gist of the method: (§1)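 Samples reconstituted in a small volume of sterile DMSO and diluted in the appropriate medium immediately before testing by established broth microdilution. MIC taken as the lowest concentration that inhibited all visible growth of the test organism (optically clear wells). Assays were repeated on separate days.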
(Broth dilution looks for growth in wells or tubes with falling amounts of substance.)

Assay [3] concerns Stenotrophomonas maltophilia. In words: Antibacterial activity against Stenotrophomonas maltophilia ATCC 13637 by broth microdilution assay. It is filed as functional, organism-based. Summed up:
as §1

The test system of assay [4] is Cryptococcus neoformans. Put plainly: Antifungal activity against Cryptococcus neoformans ATCC 90112 by broth microdilution assay. It is filed as functional, organism-based. The gist of the method:
as §1

Assay [5] deals with Candida albicans. In words: Antifungal activity against Candida albicans ATCC 90028 by broth microdilution assay. It is filed as functional, organism-based. Summed up:
as §1

The subject of assay [6] is Micrococcus luteus. In words: Antibacterial activity against Micrococcus luteus Presque Isle 456 by broth microdilution assay. It is filed as functional, organism-based. The gist of the method:
as §1

The subject of assay [7] is Escherichia coli. Put plainly: Antibacterial activity against Escherichia coli ATCC 25922 by broth microdilution assay. It is filed as functional, organism-based. The gist of the method: as §1
The subject of assay [8] is Streptococcus pneumoniae. Put plainly: Antibacterial activity against Streptococcus pneumoniae ATCC 6303 by broth microdilution assay. It is filed as functional, organism-based. The gist of the method:
as §1

Assay [9] has as its system Enterococcus faecalis. In words: Antibacterial activity against Enterococcus faecalis ATCC 29212 by broth microdilution assay. It is filed as functional, organism-based. Summed up:
as §1

In assay [10] the test system is Enterobacter cloacae. Put plainly: Antibacterial activity against Enterobacter cloacae ATCC 13047 by broth microdilution assay. It is filed as functional, organism-based. Summed up:
as §1

Assay [11] deals with Staphylococcus aureus. Put plainly: Antibacterial activity against Staphylococcus aureus ATCC 29213 by broth microdilution assay. It is filed as functional, organism-based. The gist of the method: as §1

Regarding `Cc1c(O)c2c(c(C)c1CCO)CC(C)(C)C2`, the result in [1], in assay [2], in assay [3], in [4], in assay [5] and in [6] was inactive. Besides, the result in assay [7], in assay [8], in [9], in assay [10] and in assay [11] was inactive.

As to `C=C1[C@@H](O)[C@@H]2CC(C)(C)CC2=C(CO)C12CC2`, the result in assay [1], in assay [2], in assay [3], in [4], in assay [5] and in assay [6] was inactive. Further, the outcome in assay [7], in assay [8], in assay [9], in assay [10] and in [11] was inactive.

As for `Cc1c(O)c2c(c(C)c1CCO)C[C@@](C)(CO)C2`, the result in assay [1], in assay [2], in assay [3], in assay [4], in assay [5] and in assay [6] was inactive. The result in assay [7], in assay [8], in assay [9], in [10] and in assay [11] was inactive.

Turning to `C=C1[C@@H](O)[C@@H]2C[C@](C)(CO)CC2=C(C)C12CC2` [COPRINASTATIN 1], the EC50 in assay [1] (read-out: ED50 (the source's name)) was 5.3 µg/mL (≈ 22.6 µM). In assay [2], 32 µg/mL (≈ 137 µM) was the least that counted as inhibitory (MIC). Moreover, the outcome in [3], in assay [4], in assay [5], in assay [6], in assay [7] and in assay [8] was inactive. The result in assay [9], in assay [10] and in assay [11] was inactive.

As to `CC(=O)c1cccc2oc(=O)[nH]c12`, the result in assay [1], in [2], in assay [3], in assay [4], in assay [5] and in [6] was inactive. For the same compound, the result in assay [7], in assay [8], in [9], in [10] and in assay [11] was inactive.

For the compound `Cc1c(O)c2c(c(C)c1CCO)C[C@](C)(CO)C2`, the outcome in assay [1], in [2], in assay [3], in assay [4], in [5] and in assay [6] was inactive. For the same compound, the outcome in assay [7], in [8], in assay [9], in [10] and in assay [11] was inactive.
